Experiment [1] in a line: Inhibition of protein tyrosine phosphatase epsilon D1D2 domain at 1 uM relative to control. Also on record: scale not given: the % may be the effect or the level left. The method, boiled down: (§1)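 Bacterially expressed, purified PTPα or PTPε. pNPP (2 mM) dephosphorylation in 50 mM sodium acetate pH 5.5 with 0.5 mg/mL BSA and 0.5 mM DTT, at 30 °C, stopped during the linear phase. Percent activity relative to the uninhibited control. Average of three enzyme preparations, each run in duplicate, ± S.D.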

Experiment [2] addresses T1, Tyrosine-protein phosphatase non-receptor type 2 (Homo sapiens) (UniProt P17706).
T1 sequence (whole entry): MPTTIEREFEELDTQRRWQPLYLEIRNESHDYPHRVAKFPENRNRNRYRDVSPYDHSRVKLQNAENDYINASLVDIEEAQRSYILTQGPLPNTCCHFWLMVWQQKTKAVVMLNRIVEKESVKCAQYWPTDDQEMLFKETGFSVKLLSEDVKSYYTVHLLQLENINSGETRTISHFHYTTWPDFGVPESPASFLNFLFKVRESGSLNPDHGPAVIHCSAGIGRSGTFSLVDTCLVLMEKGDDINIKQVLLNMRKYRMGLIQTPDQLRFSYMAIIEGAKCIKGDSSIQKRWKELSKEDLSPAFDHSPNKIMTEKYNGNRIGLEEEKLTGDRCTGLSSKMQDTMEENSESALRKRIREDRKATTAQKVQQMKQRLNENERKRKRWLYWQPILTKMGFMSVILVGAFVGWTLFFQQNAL
Briefly: Inhibition of TCPTP at 1 uM relative to control. Also on record: scale not given: the % may be the effect or the level left. The method, boiled down:
(§2)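 Commercial phosphatase. pNPP dephosphorylation with 2 mM pNPP in 50 mM sodium acetate pH 5.5, 0.5 mg/mL BSA, 0.5 mM dithiothreitol, at 30 °C. Reactions stopped within the linear phase. Activity expressed as percent of the control without inhibitor. Mean of three separate enzyme preparations, each assayed in duplicate, ± S.D.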

For experiment [3], the target named is T2, Serine/threonine-protein phosphatase (Enterobacteria phage lambda) (UniProt P03772).
T2 sequence (whole entry): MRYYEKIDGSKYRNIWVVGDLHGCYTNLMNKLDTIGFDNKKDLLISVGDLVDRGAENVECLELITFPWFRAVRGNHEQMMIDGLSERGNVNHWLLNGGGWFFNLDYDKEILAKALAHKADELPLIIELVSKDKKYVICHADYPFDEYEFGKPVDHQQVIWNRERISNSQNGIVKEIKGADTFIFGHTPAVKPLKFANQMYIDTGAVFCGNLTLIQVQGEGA
As to the kind of experiment: Inhibition of enterobactera phage lambda PP at 1 uM relative to control. Also on record: scale not given: the % may be the effect or the level left. The method, boiled down:
(§3)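 Commercial enzyme acting on 2 mM pNPP in 50 mM sodium acetate with 0.5 mg/mL BSA and 0.5 mM DTT, at 30 °C, linear phase. pH 7 for CIP; pH 5.5 plus 2 mM Mn2+ for λPP. Percent of the no-inhibitor control. Three enzyme preparations, each in duplicate, ± S.D.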

A short description of experiment [4]: Inhibition of protein tyrosine phosphatase LAR-D1 domain at 1 uM relative to control. On the set-up: scale not given: the % may be the effect or the level left. The method, boiled down:
as §2

The test system of experiment [5] is Yersinia sp. Briefly: Inhibition of Yersinia sp. protein tyrosine phosphatase yop at 1 uM relative to control. On the set-up: scale not given: the % may be the effect or the level left. The method, boiled down: as §2
A short description of experiment [6]: Inhibition of protein tyrosine phosphatase CD45 domain at 1 uM relative to control. Also on record: scale not given: the % may be the effect or the level left. The method, boiled down: as §2
Experiment [7] can be described thus: Inhibition of protein tyrosine phosphatase alpha D1D2 domain at 1 uM relative to control. On the set-up: scale not given: the % may be the effect or the level left. The method, boiled down:
as §1

Experiment [8] is filed under the species Bos taurus. As to the kind of experiment: Inhibition of calf intestinal alkaline phosphatase at 1 uM relative to control. Also on record: scale not given: the % may be the effect or the level left. An outline of the steps:
as §3

Experiment [9] relates to Candida albicans. Briefly: Antimicrobial activity against Candida albicans at 50 uM. Format: functional, organism-based.
The subject of experiment [10] is Curvularia. Briefly: Antimicrobial activity against Curvularia sp. at 100 uM. The experiment is classed as functional, organism-based.
The subject of experiment [11] is Curvularia. As to the kind of experiment: Antimicrobial activity against Curvularia sp. at 50 uM. The experiment is classed as functional, organism-based.
Experiment [12] relates to Enterococcus faecalis. Briefly: Antimicrobial activity against Enterococcus faecalis at 100 uM. Format: functional, organism-based.
In experiment [13] the test system is Mycolicibacterium smegmatis. Briefly: Antimicrobial activity against Mycobacterium smegmatis at 50 uM. The experiment is classed as functional, organism-based.
In experiment [14] the test system is Pseudomonas aeruginosa. As to the kind of experiment: Antimicrobial activity against Pseudomonas aeruginosa at 50 uM. Format: functional, organism-based.
In experiment [15] the test system is Staphylococcus aureus. As to the kind of experiment: Antimicrobial activity against Staphylococcus aureus at 100 uM. The experiment is classed as functional, organism-based.
The test system of experiment [16] is Staphylococcus aureus. As to the kind of experiment: Antimicrobial activity against Staphylococcus aureus at 50 uM. Format: functional, organism-based.
Experiment [17] deals with Proteus vulgaris. As to the kind of experiment: Antimicrobial activity against Proteus vulgaris at 50 uM. Format: functional, organism-based.
Experiment [18] deals with Proteus vulgaris. As to the kind of experiment: Antimicrobial activity against Proteus vulgaris at 100 uM. The experiment is classed as functional, organism-based.
The test system of experiment [19] is Enterococcus faecalis. As to the kind of experiment: Antimicrobial activity against Enterococcus faecalis at 50 uM. Format: functional, organism-based.
In experiment [20] the test system is Escherichia coli. Briefly: Antimicrobial activity against Escherichia coli at 100 uM. The experiment is classed as functional, organism-based.
Experiment [21] deals with Candida albicans. Briefly: Antimicrobial activity against Candida albicans at 100 uM. Format: functional, organism-based.
The test system of experiment [22] is Escherichia coli. Briefly: Antimicrobial activity against Escherichia coli at 50 uM. The experiment is classed as functional, organism-based.
Experiment [23] relates to Mycolicibacterium smegmatis. Briefly: Antimicrobial activity against Mycobacterium smegmatis at 100 uM. The experiment is classed as functional, organism-based.
The subject of experiment [24] is Pseudomonas aeruginosa. As to the kind of experiment: Antimicrobial activity against Pseudomonas aeruginosa at 100 uM. The experiment is classed as functional, organism-based.

The structures appear in SMILES notation. The source made the active and inactive calls. The rule behind the calls is not given here.

For `Cn1nc2c(nc1=O)n(C)c(=O)n2C`, the Activity is 99% in [1]; 99% in [2]; 100% in experiment [3]; 97% in experiment [4]; 95% in [5]; 96% in experiment [6]. Further, the Activity is 98% in experiment [7] and 99% in experiment [8].

With `Cn1nc2c(nc1=O)c(=O)n(C)c(=O)n2C`, the result in experiment [9], in experiment [10], in [11], in experiment [12], in experiment [13] and in experiment [14] was inactive. Further, the outcome in experiment [15], in experiment [16], in experiment [17], in [18], in experiment [19] and in [20] was inactive. For the same compound, the result in [21], in [22], in [23] and in [24] was inactive. Moreover, the Activity in [1] came out at 17%; in experiment [2] it was 34%; in [3] it was 48%; in experiment [4] it was 17%; in experiment [5], 10%; in experiment [6] it was 15%. Moreover, the figures for the Activity in [7] and in experiment [8] were 17% and 100%, respectively.
